Reference: ChEMBL document CHEMBL1811757, “Discovery of naturally occurring aurones that are potent allosteric inhibitors of hepatitis C virus RNA-dependent RNA polymerase” (J Med Chem, 2011)
Activity calls are given as the source filed them. The calls are words filed in the database; no cut-off is given here.

Columns and labels:
Huh-7 = test: Cytotoxicity against human HuH7 cells up to 512 uM after 72 hrs by MTT assay; type: cell-based; conditions: huh-7, 72 h
Summary of the method: (§1)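 Cells trypsinized in exponential growth and plated at 2000 (HuH7) or 1000 (HEK293) per well. Allowed to attach 96 h at 37°C, 5% CO2. Drug diluted in medium with 1% DMSO final, then 72 h at 37°C, 5% CO2. Viability read by MTT colorimetric assay.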

[1] = system: Hepatitis C virus isolate HC-J4; test: Inhibition of HCV genotype 1b J4 N-terminal His-tagged NS5Bdelta21 polymerase expressed in Escherichia coli C41(DE3) assessed as amount of double-stranded RNA synthesis at 20 uM
HEK293 = test: Cytotoxicity against human HEK293 cells up to 512 uM after 72 hrs by MTT assay; type: cell-based; conditions: hek293, 72 h; summary of the method: as §1
[2] = Inhibition of HCV genotype 1b J4 N-terminal His-tagged NS5Bdelta21 polymerase expressed in Escherichia coli C41(DE3) assessed as amount of double-stranded RNA synthesis; design: species or system Hepatitis C virus isolate HC-J4
Hepatitis C virus = test: Antiviral activity against HCV JFH-1 assessed as inhibition of viral replication by cell based assay; type: functional, organism-based, Hepacivirus hominis
[3] = system: Hepatitis C virus isolate HC-J4; test: Ratio of IC50 for HCV genotype 1b J4 NS5Bdelta21 polymerase P495L mutant to IC50 for HCV genotype 1b J4 wild type N-terminal His-tagged NS5Bdelta21 polymerase
Summary of the method: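 IC50 measured in cell-free poly U/ATP double-stranded RNA synthesis assay for purified His-tagged NS5BΔ21 P495L mutant and wild type, both prepared identically by Ni-NTA purification. Mutant IC50 divided by wild-type IC50 and reported as fold difference. A Thumb Pocket I benzimidazole inhibitor served as control.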

[4] = system: RNA-directed RNA polymerase (Hepacivirus hominis), O39930 [C316Y]; test: Inhibition of HCV genotype 1b J4 NS5Bdelta21 polymerase C316Y mutant expressed in Escherichia coli C41(DE3) assessed as amount of double-stranded RNA synthesis; conditions: Hepatitis C virus isolate HC-J4
Summary of the method: (§2)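 N-terminal His6-tagged NS5BΔ21 (C-terminal 21 residues removed) point mutants, made by site-directed mutagenesis, sequence-verified and purified like wild type: Ni-NTA affinity, imidazole elution, dialysis into Tris pH 7.5/sodium acetate/DTT/EDTA/10% glycerol. Cell-free assay quantifies double-stranded RNA synthesized on poly U homopolymeric template with ATP. IC50 determined per mutant.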

[5] = system: RNA-directed RNA polymerase (Hepacivirus hominis), O39930 [H95Q]; test: Inhibition of HCV genotype 1b J4 NS5Bdelta21 polymerase H95Q mutant expressed in Escherichia coli C41(DE3) assessed as amount of double-stranded RNA synthesis; conditions: Hepatitis C virus isolate HC-J4; summary of the method: as §2
[6] = system: RNA-directed RNA polymerase (Hepacivirus hominis), O39930 [M423T]; test: Inhibition of HCV genotype 1b J4 NS5Bdelta21 polymerase M423T mutant expressed in Escherichia coli C41(DE3) assessed as amount of double-stranded RNA synthesis; conditions: Hepatitis C virus isolate HC-J4; summary of the method: as §2
Sequence of RNA-directed RNA polymerase (Hepacivirus hominis), O39930 [M423T] (O39930 entry or part of it M423T): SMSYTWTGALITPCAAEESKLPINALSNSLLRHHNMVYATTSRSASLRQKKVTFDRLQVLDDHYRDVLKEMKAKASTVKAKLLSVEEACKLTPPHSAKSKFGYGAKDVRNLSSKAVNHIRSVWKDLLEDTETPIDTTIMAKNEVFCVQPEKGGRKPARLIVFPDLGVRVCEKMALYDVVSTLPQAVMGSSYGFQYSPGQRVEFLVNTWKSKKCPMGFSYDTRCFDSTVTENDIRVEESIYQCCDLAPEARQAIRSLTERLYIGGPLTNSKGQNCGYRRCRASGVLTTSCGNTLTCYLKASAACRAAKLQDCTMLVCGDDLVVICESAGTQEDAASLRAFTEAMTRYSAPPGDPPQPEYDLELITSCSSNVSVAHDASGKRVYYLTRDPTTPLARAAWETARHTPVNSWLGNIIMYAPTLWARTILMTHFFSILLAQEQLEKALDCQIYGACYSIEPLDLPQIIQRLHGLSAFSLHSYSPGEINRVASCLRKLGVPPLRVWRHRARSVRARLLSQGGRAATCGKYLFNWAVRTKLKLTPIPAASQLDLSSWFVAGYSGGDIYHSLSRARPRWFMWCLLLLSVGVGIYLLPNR

Sequence of RNA-directed RNA polymerase (Hepacivirus hominis), O39930 [H95Q] (O39930 entry or part of it H95Q): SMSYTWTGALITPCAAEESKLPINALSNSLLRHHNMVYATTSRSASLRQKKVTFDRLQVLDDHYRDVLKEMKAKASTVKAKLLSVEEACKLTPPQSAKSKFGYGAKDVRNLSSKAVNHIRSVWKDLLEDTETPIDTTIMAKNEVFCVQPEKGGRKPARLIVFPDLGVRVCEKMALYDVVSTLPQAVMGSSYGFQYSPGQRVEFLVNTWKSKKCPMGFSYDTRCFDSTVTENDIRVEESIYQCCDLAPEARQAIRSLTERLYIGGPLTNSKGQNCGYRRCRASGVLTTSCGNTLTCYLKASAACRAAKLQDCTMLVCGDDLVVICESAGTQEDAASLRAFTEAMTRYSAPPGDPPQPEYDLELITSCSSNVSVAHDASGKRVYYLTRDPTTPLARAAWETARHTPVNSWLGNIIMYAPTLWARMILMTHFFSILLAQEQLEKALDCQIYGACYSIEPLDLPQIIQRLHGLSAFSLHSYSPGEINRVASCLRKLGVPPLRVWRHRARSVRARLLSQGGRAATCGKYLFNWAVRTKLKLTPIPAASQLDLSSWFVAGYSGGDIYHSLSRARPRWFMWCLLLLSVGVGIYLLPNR
Sequence of RNA-directed RNA polymerase (Hepacivirus hominis), O39930 [C316Y] (O39930 entry or part of it C316Y): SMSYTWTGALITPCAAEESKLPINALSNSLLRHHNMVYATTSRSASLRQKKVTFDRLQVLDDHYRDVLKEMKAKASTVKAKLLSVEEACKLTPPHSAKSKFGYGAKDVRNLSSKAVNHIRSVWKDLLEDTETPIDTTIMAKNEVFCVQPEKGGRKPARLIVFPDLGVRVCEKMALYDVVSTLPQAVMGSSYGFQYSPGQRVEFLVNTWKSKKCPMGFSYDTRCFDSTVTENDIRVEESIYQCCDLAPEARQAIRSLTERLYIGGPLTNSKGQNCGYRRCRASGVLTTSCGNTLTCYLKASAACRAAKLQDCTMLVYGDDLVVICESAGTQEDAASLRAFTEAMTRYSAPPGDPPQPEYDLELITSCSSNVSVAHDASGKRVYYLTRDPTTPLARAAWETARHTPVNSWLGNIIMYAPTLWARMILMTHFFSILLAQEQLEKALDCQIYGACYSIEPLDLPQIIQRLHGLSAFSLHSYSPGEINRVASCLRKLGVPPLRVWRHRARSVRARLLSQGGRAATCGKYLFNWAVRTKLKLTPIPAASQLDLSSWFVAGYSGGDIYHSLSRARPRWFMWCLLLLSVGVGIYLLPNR

| inhibition [1] [%] | IC50 [2] [µM] | Compound | Activity (Huh-7) | Activity (HEK293) | IC50 (Hepatitis C virus) [µM] | Ratio IC50 [3] | inhibition [4] | inhibition [5] | inhibition [6] |
| --- | --- | --- | --- | --- | --- | --- | --- | --- | --- |
| 14 | > 20 | COc1cc(OC)c2c(c1)O/C(=C\c1ccc(C)cc1C)C2=O | Non-toxic | Non-toxic |  |  |  |  |  |
| 95 | 2.2 | CCCCn1cc(/C=C2\Oc3cc(O)cc(O)c3C2=O)c2ccccc21 | Non-toxic | Non-toxic |  |  |  |  |  |
| 33 | > 20 | O=C1/C(=C/c2ccccc2O)Oc2cc(O)cc(O)c21 | Non-toxic | Non-toxic |  |  |  |  |  |
| 3 | > 20 | O=C1/C(=C/c2ccc(C3CCCCC3)cc2)Oc2cc(OCc3ccccc3)cc(OCc3ccccc3)c21 | Non-toxic | Non-toxic |  |  |  |  |  |
| 81 | 5.8 | O=C1/C(=C/c2ccc(O)cc2O)Oc2cc(O)cc(O)c21 | Non-toxic | Non-toxic |  |  |  |  |  |
| 61 | 9.7 | O=C1/C(=C/c2ccc(O)cc2)Oc2cc(O)cc(O)c21 | Non-toxic | Non-toxic | 40 |  |  |  |  |
| 29.9 | > 20 | CC(C)c1ccc(/C=C2\Oc3cccc(O)c3C2=O)cc1 | Non-toxic | Non-toxic |  |  |  |  |  |
| 93 | 2.5 | CCCCc1ccc(/C=C2\Oc3cc(O)cc(O)c3C2=O)cc1 | Non-toxic | Non-toxic |  |  |  |  |  |
| 74 | > 20 | COc1cccc(/C=C2\Oc3cc(O)cc(O)c3C2=O)c1OC | Non-toxic | Non-toxic |  |  |  |  |  |
|  | > 20 | CCCCc1ccc(/C=C2\Oc3cc(F)cc(F)c3C2=O)cc1 | Non-toxic | Non-toxic |  |  |  |  |  |
| 85 | 5.4 | O=C1/C(=C/c2ccc(O)c(O)c2)Oc2cc(O)cc(O)c21 [AUREUSIDIN] |  |  |  |  |  |  |  |
| 80 | 11.2 | O=C1/C(=C/c2ccc(F)cc2)Oc2cc(O)cc(O)c21 | Non-toxic | Non-toxic |  |  |  |  |  |
| 94 | 3.8 | CN1CCN(c2ccc(/C=C3\Oc4cccc(O)c4C3=O)cc2)CC1 | Non-toxic | Non-toxic |  |  |  |  |  |
| 56 | 11.1 | O=C1/C(=C/c2ccccc2O)Oc2cccc(O)c21 | Non-toxic | Non-toxic |  |  |  |  |  |
| 78 | 3.1 | CC(C)c1ccc(/C=C2\Oc3cc(O)cc(O)c3C2=O)cc1 | Non-toxic | Non-toxic |  |  |  |  |  |
| 92 | 2.3 | O=C1/C(=C/c2ccc(C3CCCCC3)cc2)Oc2cc(O)cc(O)c21 | Non-toxic | Non-toxic |  |  |  |  |  |
| 79 | 3.6 | CCc1ccc(/C=C2\Oc3cc(O)cc(O)c3C2=O)cc1 | Non-toxic | Non-toxic |  |  |  |  |  |
| 57 | 14.6 | O=C1/C(=C/c2ccccc2)Oc2cccc(O)c21 | Non-toxic | Non-toxic |  |  |  |  |  |
| 60.8 | > 20 | CC(C)(C)c1ccc(/C=C2\Oc3cccc(O)c3C2=O)cc1 | Non-toxic | Non-toxic |  |  |  |  |  |
|  | > 20 | CCCCc1ccc(/C=C2\Oc3ccccc3C2=O)cc1 | Non-toxic | Non-toxic |  |  |  |  |  |
| 37 | > 20 | O=C1/C(=C/c2cccc(O)c2)Oc2cccc(O)c21 | Non-toxic | Non-toxic |  |  |  |  |  |

| inhibition [1] [%] | IC50 [2] [µM] | Compound | Activity (Huh-7) | Activity (HEK293) | IC50 (Hepatitis C virus) [µM] | Ratio IC50 [3] | inhibition [4] | inhibition [5] | inhibition [6] |
| --- | --- | --- | --- | --- | --- | --- | --- | --- | --- |
| 59 | 15.1 | O=C1/C(=C/c2ccccc2)Oc2cc(O)cc(O)c21 | Non-toxic | Non-toxic |  |  |  |  |  |
| 52 | > 20 | COc1cc(OC)c(/C=C2\Oc3cccc(O)c3C2=O)c(OC)c1 | Non-toxic | Non-toxic |  |  |  |  |  |
| 42.7 | > 20 | CCCCc1ccc(/C=C2\Oc3cccc(O)c3C2=O)cc1 | Non-toxic | Non-toxic |  |  |  |  |  |
| 2 | > 20 | COc1cc(OC)c2c(c1)O/C(=C\c1ccc(C3CCCCC3)cc1)C2=O | Non-toxic | Non-toxic |  |  |  |  |  |
| 11 | > 20 | COc1cc(OC)c2c(c1)O/C(=C\c1cccc(O)c1)C2=O | Non-toxic | Non-toxic |  |  |  |  |  |
| 3 | > 20 | CCCCc1ccc(/C=C2\Oc3cc(OC)cc(OC)c3C2=O)cc1 | Non-toxic | Non-toxic |  |  |  |  |  |
| 0.7 | > 20 | COc1cc(OC)c2c(c1)O/C(=C\c1ccccc1O)C2=O | Non-toxic | Non-toxic |  |  |  |  |  |
| 94 | 2.6 | O=C1/C(=C/c2ccc(O)cc2O)Oc2cccc(O)c21 | Non-toxic | Non-toxic |  |  |  |  |  |
| 64 | 5.8 | Cc1ccc(/C=C2\Oc3cccc(O)c3C2=O)c(C)c1 | Non-toxic | Non-toxic |  |  |  |  |  |
|  |  | CC(=O)Nc1ccc(-c2ccc(Cl)cc2)c(COc2ccc(-c3nc4cc(C(=O)O)ccc4n3C3CCCCC3)cc2)c1 |  |  |  | 10 |  |  |  |
| 58 | > 20 | O=C1/C(=C/c2ccccc2F)Oc2cccc(O)c21 | Non-toxic | Non-toxic |  |  |  |  |  |
| 37 | > 20 | COc1cc(OC)c2c(c1)O/C(=C\c1ccc(O)cc1)C2=O | Non-toxic | Non-toxic |  |  |  |  |  |
| 75 | 9.7 | COc1ccc(/C=C2\Oc3cccc(O)c3C2=O)c(OC)c1 | Non-toxic | Non-toxic |  |  |  |  |  |
| 47 | > 20 | COc1cccc(OC)c1/C=C1\Oc2cccc(O)c2C1=O | Non-toxic | Non-toxic |  |  |  |  |  |
| 66 | 11.4 | O=C1/C(=C/c2ccc(N3CCOCC3)cc2)Oc2cc(O)cc(O)c21 | Non-toxic | Non-toxic |  |  |  |  |  |
| 50 | > 20 | COc1ccc(/C=C2\Oc3cc(O)cc(O)c3C2=O)c(OC)c1OC | Non-toxic | Non-toxic |  |  |  |  |  |
| 35 | > 20 | O=C1/C(=C/c2ccc(O)cc2)Oc2cc(O)ccc21 | Non-toxic | Non-toxic |  |  |  |  |  |
| 18 | > 20 | O=C1/C(=C/c2ccccc2O)Oc2cc(O)ccc21 | Non-toxic | Non-toxic |  |  |  |  |  |
| 10 | > 20 | O=C1/C(=C/c2cccc(O)c2)Oc2cc(O)ccc21 | Non-toxic | Non-toxic |  |  |  |  |  |
| 10 | > 20 | O=C1/C(=C/c2ccc(F)cc2F)Oc2cccc(F)c21 | Non-toxic | Non-toxic |  |  |  |  |  |

| Compound | inhibition [1] [%] | IC50 [2] [µM] | Activity (Huh-7) | Activity (HEK293) | IC50 (Hepatitis C virus) [µM] | Ratio IC50 [3] | inhibition [4] | inhibition [5] | inhibition [6] |
| --- | --- | --- | --- | --- | --- | --- | --- | --- | --- |
| O=C1/C(=C/c2ccc(O)cc2)Oc2cccc(O)c21 | 60 | 5.9 | Non-toxic | Non-toxic | 18 | 6 | Active | Active | Active |
